Biological target: T1, Angiotensin-converting enzyme (Rattus norvegicus) (UniProt P47820)
T1 sequence (whole entry): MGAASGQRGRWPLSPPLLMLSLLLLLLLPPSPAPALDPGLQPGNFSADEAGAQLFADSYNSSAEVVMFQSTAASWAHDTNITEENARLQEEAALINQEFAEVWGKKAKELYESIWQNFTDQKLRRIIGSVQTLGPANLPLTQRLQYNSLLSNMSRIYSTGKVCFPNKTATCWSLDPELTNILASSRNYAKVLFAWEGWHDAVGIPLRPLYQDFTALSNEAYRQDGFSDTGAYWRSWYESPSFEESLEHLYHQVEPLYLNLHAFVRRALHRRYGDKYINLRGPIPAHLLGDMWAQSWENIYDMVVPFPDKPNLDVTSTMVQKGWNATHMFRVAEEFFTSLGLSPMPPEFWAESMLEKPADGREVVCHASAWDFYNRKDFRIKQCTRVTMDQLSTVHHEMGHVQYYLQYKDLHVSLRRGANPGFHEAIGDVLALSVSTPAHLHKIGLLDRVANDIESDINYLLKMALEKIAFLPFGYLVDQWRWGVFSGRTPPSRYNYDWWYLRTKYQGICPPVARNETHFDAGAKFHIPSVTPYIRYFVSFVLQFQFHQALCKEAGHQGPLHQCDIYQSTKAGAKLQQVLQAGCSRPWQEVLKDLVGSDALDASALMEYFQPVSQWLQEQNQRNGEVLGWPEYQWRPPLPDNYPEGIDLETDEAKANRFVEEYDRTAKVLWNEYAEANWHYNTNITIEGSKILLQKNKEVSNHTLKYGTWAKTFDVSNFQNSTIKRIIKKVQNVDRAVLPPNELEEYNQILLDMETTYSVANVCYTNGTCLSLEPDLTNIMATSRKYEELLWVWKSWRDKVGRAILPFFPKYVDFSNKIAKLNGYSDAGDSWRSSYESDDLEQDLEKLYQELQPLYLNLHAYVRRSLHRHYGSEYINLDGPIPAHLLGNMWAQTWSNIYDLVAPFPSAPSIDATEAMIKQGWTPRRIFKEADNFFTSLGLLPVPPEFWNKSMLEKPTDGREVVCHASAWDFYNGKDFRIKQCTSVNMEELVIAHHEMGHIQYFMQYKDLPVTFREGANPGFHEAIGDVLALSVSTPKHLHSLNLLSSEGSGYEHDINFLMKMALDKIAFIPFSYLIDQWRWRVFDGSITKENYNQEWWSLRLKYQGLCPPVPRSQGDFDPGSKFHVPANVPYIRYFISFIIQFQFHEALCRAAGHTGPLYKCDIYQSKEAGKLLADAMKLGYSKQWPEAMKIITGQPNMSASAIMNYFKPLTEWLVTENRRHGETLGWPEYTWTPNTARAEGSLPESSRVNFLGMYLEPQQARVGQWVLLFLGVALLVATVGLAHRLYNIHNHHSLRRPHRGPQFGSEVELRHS
Assay: Evaluation of plasma inhibition of Angiotensin I converting enzyme activity in conscious rat 6 hour after oral administration at a dose of 10 mg/kg
Format: functional, organism-based
Set-up: dose 10 mg/kg
Procedure, shortened: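 Male conscious normotensive Sprague-Dawley rats (275-390 g) fitted the day before with femoral arterial and venous catheters under methohexital anesthesia. Three angiotensin-I challenges (300 ng/kg iv) given as baseline. Compound given iv, ia or po (12.3 mg/kg po dose in 3% cornstarch at 1 mg/mL), then AI challenges repeated at set times. Pressor response compared with the mean baseline response and expressed as % inhibition.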

inhibition [%] | SMILES
26 | CC(C)[C@H](S)C(=O)NC1(C(=O)N[C@@H](Cc2c[nH]c3ccccc23)C(=O)O)CCCC1
15 | CC(C)[C@H](S)C(=O)NC1(C(=O)N[C@@H](Cc2ccc(O)cc2)C(=O)O)CCCC1

From ChEMBL document CHEMBL1128218, “New alpha-thiol dipeptide dual inhibitors of angiotensin-I converting enzyme and neutral endopeptidase EC 3.4.24.11” (J Med Chem, 1995)
